Reference: ChEMBL document CHEMBL1649436, “Antiviral activity of MK-4965, a novel nonnucleoside reverse transcriptase inhibitor” (Antimicrob Agents Chemother, 2009)

Tests used:
Type in all cases: functional
[1] = tested on: Human immunodeficiency virus 1; assay: Antiviral activity against NRTI-, PI-resistant HIV1 harboring mutant reverse transcriptase relative to HIV1 CNDO with wild type reverse transcriptase
Method in brief: (§1)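 Single-cycle PhenoScreen assay run by Monogram Biosciences, using viruses carrying RT sequences from clinical isolates, subtypes/CRFs or PI/NRTI-resistant clade B viruses; nine serial drug concentrations; activity expressed relative to drug-sensitive reference strain CNDO (protease and RT from NL4-3), with multidrug-resistant MDRC4 as assay-performance control.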

[2] = tested on: Human immunodeficiency virus 1; assay: Antiviral activity against HIV1 CRF02_AG harboring mutant reverse transcriptase relative to HIV1 CNDO with wild type reverse transcriptase; method in brief: as §1
[3] = tested on: Human immunodeficiency virus 1; assay: Antiviral activity against HIV1 CRF17_BF harboring mutant reverse transcriptase relative to HIV1 CNDO with wild type reverse transcriptase; method in brief: as §1
[4] = tested on: Human immunodeficiency virus 1; assay: Antiviral activity against HIV1 isolate R8 harboring reverse transcriptase K103N and Y181C mutant infected in human MT4 cells assessed as inhibition of viral replication after 72 hrs in presence of 50% human serum; settings: Human immunodeficiency virus 1, isolate R8, MT4, 72 h
Method in brief: (§2)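 Multiple-cycle assay: MT-4 cells (2.5 × 10^5) infected with R8-based virus at low MOI, no inhibitor, 24 h at 37°C, 5% CO2; washed, reseeded at 5 × 10^4 cells in RPMI 1640 with 10% FBS or 50% type AB human serum; threefold serial dilutions from 833 nM to 0.32 nM; 72 h; p24 in medium by AlphaScreen; EC95 = lowest concentration giving ≥95% p24 reduction versus untreated.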

[5] = tested on: Human immunodeficiency virus 1; assay: Antiviral activity against HIV1 clade A harboring mutant reverse transcriptase relative to HIV1 CNDO with wild type reverse transcriptase
[6] = tested on: Human immunodeficiency virus 1; assay: Antiviral activity against HIV1 isolate R8 harboring wild type reverse transcriptase infected in human MT4 cells assessed as inhibition of viral replication after 72 hrs in presence of 50% human serum; settings: Human immunodeficiency virus 1, isolate R8, MT4, 72 h; method in brief: as §2
[7] = tested on: Human immunodeficiency virus 1; assay: Antiviral activity against HIV1 clade C harboring mutant reverse transcriptase relative to HIV1 CNDO with wild type reverse transcriptase
[8] = tested on: Human immunodeficiency virus 1; assay: Antiviral activity against HIV1 CRF01_AE harboring mutant reverse transcriptase relative to HIV1 CNDO with wild type reverse transcriptase; method in brief: as §1
[9] = tested on: Human immunodeficiency virus 1; assay: Antiviral activity against HIV1 isolate R8 harboring reverse transcriptase K103N mutant infected in human MT4 cells assessed as inhibition of viral replication after 72 hrs in presence of 10% FBS; settings: Human immunodeficiency virus 1, isolate R8, MT4, 72 h; method in brief: as §2
[10] = tested on: Human immunodeficiency virus 1; assay: Antiviral activity against HIV1 isolate R8 harboring wild type reverse transcriptase infected in human MT4 cells assessed as inhibition of viral replication after 72 hrs in presence of 10% FBS; settings: Human immunodeficiency virus 1, isolate R8, MT4, 72 h; method in brief: as §2
[11] = tested on: Human immunodeficiency virus 1; assay: Antiviral activity against NRTI-resistant HIV1 harboring mutant reverse transcriptase relative to HIV1 CNDO with wild type reverse transcriptase; method in brief: as §1
[12] = tested on: Human immunodeficiency virus 1; assay: Antiviral activity against HIV1 clade B harboring mutant reverse transcriptase relative to HIV1 CNDO with wild type reverse transcriptase
[13] = tested on: Human immunodeficiency virus 1; assay: Antiviral activity against HIV1 isolate R8 harboring reverse transcriptase K103N mutant infected in human MT4 cells assessed as inhibition of viral replication after 72 hrs in presence of 50% human serum; settings: Human immunodeficiency virus 1, isolate R8, MT4, 72 h; method in brief: as §2
[14] = tested on: Human immunodeficiency virus 1; assay: Antiviral activity against HIV1 isolate R8 harboring reverse transcriptase K103N and Y181C mutant infected in human MT4 cells assessed as inhibition of viral replication after 72 hrs in presence of 10% FBS; settings: Human immunodeficiency virus 1, isolate R8, MT4, 72 h; method in brief: as §2
[15] = tested on: Human immunodeficiency virus 1; assay: Antiviral activity against HIV1 clade F1 harboring mutant reverse transcriptase relative to HIV1 CNDO with wild type reverse transcriptase
[16] = tested on: Human immunodeficiency virus 1; assay: Antiviral activity against HIV1 clade G harboring mutant reverse transcriptase relative to HIV1 CNDO with wild type reverse transcriptase
[17] = tested on: Human immunodeficiency virus 1; assay: Antiviral activity against HIV1 isolate R8 harboring reverse transcriptase Y181C mutant infected in human MT4 cells assessed as inhibition of viral replication after 72 hrs in presence of 50% human serum; settings: Human immunodeficiency virus 1, isolate R8, MT4, 72 h; method in brief: as §2
[18] = tested on: Human immunodeficiency virus 1; assay: Antiviral activity against HIV1 isolate R8 harboring reverse transcriptase Y181C mutant infected in human MT4 cells assessed as inhibition of viral replication after 72 hrs in presence of 10% FBS; settings: Human immunodeficiency virus 1, isolate R8, MT4, 72 h; method in brief: as §2
[19] = tested on: Human immunodeficiency virus 1; assay: Antiviral activity against PI-resistant HIV1 harboring mutant reverse transcriptase relative to HIV1 CNDO with wild type reverse transcriptase; method in brief: as §1
[20] = tested on: Human immunodeficiency virus 1; assay: Antiviral activity against HIV1 clade H harboring mutant reverse transcriptase relative to HIV1 CNDO with wild type reverse transcriptase
[21] = tested on: Human immunodeficiency virus 1; assay: Antiviral activity against HIV1 clade D harboring mutant reverse transcriptase relative to HIV1 CNDO with wild type reverse transcriptase

Compound	fold change (FC) [1]	fold change (FC) [2]	fold change (FC) [3]	fold change (FC) [5]	fold change (FC) [7]	fold change (FC) [8]	fold change (FC) [11]	fold change (FC) [12]	fold change (FC) [15]	fold change (FC) [16]	fold change (FC) [19]	fold change (FC) [20]	fold change (FC) [21]	further results
Nc1ccn([C@@H]2CS[C@H](CO)O2)c(=O)n1 [LAMIVUDINE]	5.96	1.31	1.37											
Cc1ccnc2c1NC(=O)c1cccnc1N2C1CC1 [NEVIRAPINE]	0.32	0.4	0.83	0.94	0.7	0.67	0.49	1.25	0.73	1.25	1.05	0.13	0.35	EC95 [4]: > 8 µM; EC95 [6]: 0.464 µM; EC95 [9]: > 8 µM; EC95 [10]: 0.438 µM; EC95 [13]: > 8 µM; EC95 [14]: > 8 µM; EC95 [17]: > 8 µM; EC95 [18]: > 8 µM
C[C@H](Cn1cnc2c(N)ncnc21)OCP(=O)(O)O [TENOFOVIR ANHYDROUS]	2.43	0.93	0.83	0.95	0.97	0.78	1.97	0.94	0.96	0.96	0.82	0.67	0.74	
